Values belong to the compound of their own block, whether it stands above or below them. Active and inactive are the calls of the source. The calls are words filed in the database; no cut-off is given here. Residues, ends and D or L forms follow the SMILES beside them.
How the values were obtained:
[1] = target: T1, C-X-C chemokine receptor type 4 (Homo sapiens, UniProt P61073); assay: Binding affinity to CXCR4 in human CCRF-CEM cell membranes assessed as signal to noise ratio in presence of 0.1 mM plerixafor by STD-NMR method
T1 sequence (P61073 whole entry): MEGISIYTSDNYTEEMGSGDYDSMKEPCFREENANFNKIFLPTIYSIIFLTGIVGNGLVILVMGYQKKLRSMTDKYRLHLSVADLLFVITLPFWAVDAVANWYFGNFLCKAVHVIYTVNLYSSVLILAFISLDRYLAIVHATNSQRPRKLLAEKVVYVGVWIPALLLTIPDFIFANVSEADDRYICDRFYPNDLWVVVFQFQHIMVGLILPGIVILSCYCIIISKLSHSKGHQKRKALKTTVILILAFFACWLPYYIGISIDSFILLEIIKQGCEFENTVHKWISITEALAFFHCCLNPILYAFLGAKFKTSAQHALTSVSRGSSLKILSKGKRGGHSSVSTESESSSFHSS
How it was run: (§1)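 Pellet of 20 x 10^6 intact cells (CCRF-CEM, CXCR4-null CHO or CXCR4-stably transfected CHO) resuspended in 450 µL PBS pH 7.4 plus 50 µL 2H2O. Peptide added for STD, WaterLOGSY or trNOESY 1H NMR. Spectra of peptide alone and of cells alone acquired as reference. Competition run by adding plerixafor to the indicated concentration (0.010–0.100 mM in STD). STD/WaterLOGSY read as signal-to-noise ratio.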

[2] = target: T1, C-X-C chemokine receptor type 4; assay: Binding affinity to CXCR4 in human CCRF-CEM cell membranes in presence of plerixafor by WaterLOGSY-NMR method; how it was run: as §1
[3] = Stability in human CCRF-CEM cells up to 2 hrs by NMR spectral analysis; format: ADME, cell-based
Plasma [4] = assay: Drug metabolism in human plasma assessed as [Cys-Arg-Phe-Phe-Cys]-COOH metabolite formation after 15 to 30 mins by ESI-RP-HPLC analysis; format: ADME, cell-free
How it was run: (§2)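 Peptide in sterile water mixed with 90% human serum and incubated at 37 °C. Aliquots taken at 0, 15, 30, 60 and 120 min, precipitated with ACN/0.1% TFA and centrifuged (12 000 rpm, 15 min, 4 °C). Supernatant analysed by RP-HPLC with a 10–90% ACN (0.1% TFA) gradient over 20 min. Relative peptide level taken from A230 peak integration.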

[5] = target: T1, C-X-C chemokine receptor type 4; assay: Binding affinity to CXCR4 in human CCRF-CEM cell membranes assessed as signal to noise ratio in presence of 0.02 mM plerixafor by STD-NMR method; how it was run: as §1
[6] = target: T1, C-X-C chemokine receptor type 4; assay: Binding affinity to CXCR4 in human CCRF-CEM cell membranes assessed as signal to noise ratio in presence of 0.05 mM plerixafor by STD-NMR method; how it was run: as §1
[7] = target: T1, C-X-C chemokine receptor type 4; assay: Binding affinity to CXCR4 in human CCRF-CEM cell membranes by WaterLOGSY-NMR method; how it was run: as §1
[8] = target: T1, C-X-C chemokine receptor type 4; assay: Binding affinity to CXCR4 in human CCRF-CEM cell membranes assessed as signal to noise ratio by STD-NMR method; how it was run: as §1
[9] = Half life in human plasma by HPLC analysis; format: ADME, cell-free; how it was run: as §2
[10] = target: T1, C-X-C chemokine receptor type 4; assay: Binding affinity to CXCR4 in human CCRF-CEM cell membranes assessed as signal to noise ratio in presence of 0.01 mM plerixafor by STD-NMR method; how it was run: as §1
Cricetulus griseus = organism: Cricetulus griseus; assay: Binding affinity to CHO cell membranes assessed as signal to noise ratio by STD-NMR method; how it was run: as §1
[11] = target: T1, C-X-C chemokine receptor type 4; assay: Antagonist activity at CXCR4 in human CCRF-CEM cells assessed as inhibition of PE-conjugated 12G5 antibody binding; format: cell-based
How it was run: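 CCRF-CEM cells (5 × 10^5) preincubated 30 min at 37 °C, 5% CO2 with peptide at 0.01, 0.1, 1 and 10 µM in PBS plus 0.2% BSA and 0.1% NaN3. Then labeled 30 min with PE anti-CXCR4 antibody clone 12G5. IC50 taken as concentration reducing 12G5 binding by 50%, reported as mean ± SD.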

[12] = target: T1, C-X-C chemokine receptor type 4; assay: Binding affinity to CXCR4 (unknown origin) expressed in CHO cell membranes assessed as signal to noise ratio by STD-NMR method; how it was run: as §1
Plasma [13] = assay: Drug level in human plasma treated with (4R,7S,10S,13S,16R)-16-((S)-2-((S)-2-amino-5-guanidinopentanamido)propanam(4R,7S,10S,13S,16R)-16-((S)-2-((S)-2-amino-5-guanidinopentanamido)propanamido)-7,10-dibenzyl-13-(3-guanidinopropyl)-6,9,12,15-tetraoxo-1,2-dithia-5,8,11,14-tetraazacycloheptadecane-4-carboxylic acid after 15 to 30 mins by ESI-RP-HPLC analysis; format: ADME, cell-free; how it was run: as §2
[14] = Stability in human CCRF-CEM cells up to 6 hrs by NMR spectral analysis; format: ADME, cell-based
Plasma [15] = assay: Stability in human plasma up to 120 mins by ESI-RP-HPLC analysis; format: ADME, cell-free; settings: 2 h; how it was run: as §2

Ratio [1]: 5.9
Activity [2]: inactive
Stability [3]: Unstable
Drug metabolism (Plasma [4]): Metabolite_Detected
Ratio [5]: 6.3
Ratio [6]: 6.1
Activity [7]: Active
Ratio [8]: 13.3
half-life [9]: 22 min
Ratio [10]: 7.2
Compound: C[C@H](NC(=O)[C@@H](N)CCCNC(=N)N)C(=O)N[C@H]1CSSC[C@@H](C(=O)O)NC(=O)[C@H](Cc2ccccc2)NC(=O)[C@H](Cc2ccccc2)NC(=O)[C@H](CCCNC(=N)N)NC1=O

Ratio (Cricetulus griseus): 8.2
IC50 [11]: > 10 µM
Ratio [12]: 9.6
Compound: C[C@H](NC(=O)[C@H](N)CCCNC(=N)N)C(=O)N[C@H]1CSSC[C@@H](C(=O)O)NC(=O)[C@H](Cc2ccccc2)NC(=O)[C@H](Cc2ccccc2)NC(=O)[C@H](CCCNC(=N)N)NC1=O

Drug metabolism (Plasma [13]): Metabolite_Detected
Compound: N=C(N)NCCC[C@@H]1NC(=O)[C@@H](N)CSSC[C@@H](C(=O)O)NC(=O)[C@H](Cc2ccccc2)NC(=O)[C@H](Cc2ccccc2)NC1=O (HELM PEPTIDE1{C.R.F.F.C}$PEPTIDE1,PEPTIDE1,1:R3-5:R3$$$V2.0)

Ratio (Cricetulus griseus): 11.7
IC50 [11]: > 10 µM
Ratio [12]: 10.2
Compound: C[C@@H]1NC(=O)[C@H](Cc2ccccc2)NC(=O)[C@@H](NC(=O)[C@H](CCCNC(=N)N)NC(=O)[C@@H](N)Cc2ccccc2)CSSC[C@@H](C(=O)O)NC(=O)[C@H](CCCNC(=N)N)NC1=O (HELM PEPTIDE1{F.R.C.F.A.R.C}$PEPTIDE1,PEPTIDE1,3:R3-7:R3$$$V2.0)

Compound: C[C@H](NC(=O)C1CCN(C(=N)N)CC1)C(=O)N[C@H]1CSSC[C@@H](C(=O)O)NC(=O)[C@H](Cc2ccccc2)NC(=O)[C@H](Cc2ccccc2)NC(=O)[C@H](CCCNC(=N)N)NC1=O (HELM PEPTIDE1{[N=C(N)N1CCC(C(=O)[*:2])CC1].A.C.R.F.F.C}$PEPTIDE1,PEPTIDE1,3:R3-7:R3$$$V2.0)
IC50 [11]: > 10 µM

IC50 [11]: > 10 µM
Compound: C[C@H](NC(=O)CCCNC(=N)N)C(=O)N[C@H]1CSSC[C@@H](C(=O)O)NC(=O)[C@H](Cc2ccccc2)NC(=O)[C@H](Cc2ccccc2)NC(=O)[C@H](CCCNC(=N)N)NC1=O (HELM PEPTIDE1{[N=C(N)NCCCC(=O)[*:2]].A.C.R.F.F.C}$PEPTIDE1,PEPTIDE1,3:R3-7:R3$$$V2.0)

Compound: C[C@H](NC(=O)c1ccc(NC(=N)N)cc1)C(=O)N[C@H]1CSSC[C@@H](C(=O)O)NC(=O)[C@H](Cc2ccccc2)NC(=O)[C@H](Cc2ccccc2)NC(=O)[C@H](CCCNC(=N)N)NC1=O (HELM PEPTIDE1{[N=C(N)Nc1ccc(C(=O)[*:2])cc1].A.C.R.F.F.C}$PEPTIDE1,PEPTIDE1,3:R3-7:R3$$$V2.0)
IC50 [11]: > 10 µM

Stability [14]: Stable
Ratio (Cricetulus griseus): 12.5
IC50 [11]: 3.2 µM
Ratio [12]: 35.9
Ratio [8]: 10
half-life [9]: > 120 min
Stability (Plasma [15]): Stable
Compound: C[C@H](NC(=O)c1cccc(NC(=N)N)c1)C(=O)N[C@H]1CSSC[C@@H](C(=O)O)NC(=O)[C@H](Cc2ccccc2)NC(=O)[C@H](Cc2ccccc2)NC(=O)[C@H](CCCNC(=N)N)NC1=O (HELM PEPTIDE1{[N=C(N)Nc1cccc(C(=O)[*:2])c1].A.C.R.F.F.C}$PEPTIDE1,PEPTIDE1,3:R3-7:R3$$$V2.0)

Activity [7]: Active
Compound: CC(=O)N[C@@H](CCCNC(=N)N)C(=O)N[C@@H](C)C(=O)N[C@H]1CSSC[C@@H](C(=O)O)NC(=O)[C@H](Cc2ccccc2)NC(=O)[C@H](Cc2ccccc2)NC(=O)[C@H](CCCNC(=N)N)NC1=O (HELM PEPTIDE1{[ac].R.A.C.R.F.F.C}$PEPTIDE1,PEPTIDE1,4:R3-8:R3$$$V2.0)

— ChEMBL document CHEMBL4020843, “Ligand-Based NMR Study of C-X-C Chemokine Receptor Type 4 (CXCR4)-Ligand Interactions on Living Cancer Cells” (J Med Chem, 2018)
